Molecules are shown by their SMILES. Activity calls are given as the source filed them. No cut-off for these calls is given here.

A short description of series [1]: Toxicity in human NCI-H292 cells xenografted CD-1 mouse assessed as weight loss at 120 mg/kg, po administered 3 times per week for 2 weeks starting 2 hrs post-erlotinib treatment and measured during compound dosing. In kind it is organism-based. As to conditions: in vivo, 336 h. The method, boiled down:
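NCI-H292 cells in 50% Matrigel/PBS injected s.c. into flank of female CD1-nude mice; dosing began after 2 wk at mean tumour 0.2 cm³, n = 5/group. […] Body weight and signs monitored; treatment ended day 16.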
In general terms: Xenograft models place foreign cells or tissue in a host animal.

Series [2] has as its system NCI-H23. Description: Synergistic antiproliferative activity against human NCI-H23 cells assessed as combination index at ED75 measured after 72 hrs in presence of erlotinib by celltiter-glo assay. It is filed as functional. (In general: In ATP-based viability assays light output follows the ATP content of the culture.)
For series [3], the system named is NCI-N87. Description: Synergistic antiproliferative activity against human NCI-N87 cells assessed as combination index at ED90 measured after 72 hrs in presence of lapatinib by celltiter-glo assay. It is filed as functional.
Series [4] has as its target RAC-alpha serine/threonine-protein kinase (Homo sapiens) (UniProt P31749). Description: Inhibition of AKT in human A-431 cells assessed as reduction in PRAS40 phosphorylation at T246 residue at 5 umol/L measured after 5 hrs by Western blot analysis. In kind it is cell-based. The following applies: dose 5.0 µmol/L. The method, boiled down:
(§1)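 Cells were lysed in Tris-HCl pH 7.5, 150 mM NaCl, 1% Triton X-100 with protease and phosphatase inhibitors. Lysates were run on SDS-PAGE, transferred to nitrocellulose and probed with phospho-specific antibodies.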
A general note: A western blot detects proteins with antibodies after separation by electrophoresis.

For series [5] the target is unchanged. Description: Inhibition of AKT in human A-431 cells assessed as reduction in PRAS40 phosphorylation at T246 residue at 5 umol/L measured after 5 hrs in presence of erlotinib by Western blot analysis. In kind it is cell-based. As to conditions: dose 5.0 µmol/L. The method, boiled down: as §1
Series [6] has as its system HCC70. The series can be described thus: Synergistic antiproliferative activity against human HCC70 cells assessed as combination index at ED75 measured after 96 hrs in presence of lapatinib by celltiter-glo assay. It is filed as functional.
Series [7] concerns MDA-MB-468. The series can be described thus: Synergistic antiproliferative activity against human MDA-MB-468 cells assessed as combination index at ED90 treated 24 hrs prior to lapatinib and measured after 72 hrs by celltiter-glo assay. It is filed as functional. As to conditions: time 96 hrs.
Series [8] in a line: Toxicity in human HCC70 cells xenografted CB17/icr SCID mouse assessed as mortality at 120 mg/kg, po administered 3 times per week for 3 weeks starting 2 hrs post-lapatinib treatment and measured during compound dosing. The following applies: in vivo, 504 h. It is filed as organism-based. In outline:
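HCC70 cells in 50% Matrigel/PBS injected s.c. into flank of female C.B-17/ICR-scid mice; dosing began after 3 wk, groups randomized at mean tumour 0.2 cm³ (n = 5). Lapatinib 100 mg/kg p.o. in distilled water, 5 d/wk for 3 wk; MK-2206 in 30% Captisol p.o. 3×/wk for 3 wk, given 2 h after lapatinib. Body weight and physical signs monitored throughout.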

The test system of series [9] is PC-3. The series can be described thus: Antitumor activity against human PC-3 cells xenografted in CD1 nude mouse assessed as tumor growth inhibition at 120 mg/kg, po administered 3 times per week for 2 weeks starting 24 hrs post docetaxel treatment and measured during compound dosing by caliper method. In kind it is functional, organism-based. The method, boiled down:
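Male CD1-nude mice received s.c. PC-3 cells and were treated from day 25 after implant, at 0.2 cm³, n = 5. Docetaxel (0.73% ethanol in saline) was given at 5 mg/kg i.v. on day 0. MK-2206 (30% Captisol) was given at 120 mg/kg po on days 1, 3, 5, 8, 10, 12. Caliper volume twice weekly.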

The subject of series [10] is A2780. Description: Synergistic antiproliferative activity against human A2780 cells assessed as combination index at ED90 measured after 72 hrs in presence of doxorubicin by celltiter-glo assay. It is filed as functional. In outline: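 Cells were seeded at 2–3 × 10³ per well in RPMI 1640 with 10% FBS. At 24 h, MK-2206 and the partner drug were added simultaneously at constant concentration ratios spanning each agent's IC₅₀, for 72 h. Growth was read as cellular ATP by CellTiter-Glo. CI was taken from median-effect plots of each agent alone and in combination (Chou–Talalay), at ED₅₀, ED₇₅ and ED₉₀.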

In series [11] the test system is NCI-H460. The series can be described thus: Synergistic antiproliferative activity against human NCI-H460 cells assessed as combination index at ED75 measured after 72 hrs in presence of carboplatin by celltiter-glo assay. In kind it is functional.
The subject of series [12] is NCI-H460. Description: Synergistic antiproliferative activity against human NCI-H460 cells assessed as combination index at ED90 measured after 72 hrs in presence of gemcitabine by celltiter-glo assay. In kind it is functional.
The nature of series [13]: Toxicity in human NCI-H460 cells xenografted CD1 nude mouse assessed as body weight loss at 120 mg/kg, po administered 3 times per week for 2 weeks in presence of carboplatin measured during compound dosing relative to control. The following applies: in vivo, 336 h. It is filed as organism-based. In outline: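 Female CD1-nude mice with s.c. NCI-H460 tumours (50% Matrigel/50% PBS), randomized at mean 0.2 cm³, n=5/group, dosing from 12 d post-implant. Body weight monitored against vehicle-only controls.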

Series [14] can be described thus: Toxicity in human NCI-H460 cells xenografted CD1 nude mouse assessed as body weight loss at 120 mg/kg, po administered 3 times per week for 2 weeks measured on day 14 to 16 in presence of carboplatin. It is filed as organism-based. The following applies: in vivo, 336 h, time 14-16 day. The method, boiled down:
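NCI-H460 cells in 50% Matrigel/PBS injected s.c. into flank of CD1-nude mice; randomized at mean tumour 0.2 cm³ (n = 5). MK-2206 in 30% Captisol, 120 mg/kg p.o. days 0, 2, 4, 7, 9, 11. Carboplatin 50 mg/kg i.v. in saline days 0 and 7 (from day 12 after implant), or gemcitabine 100 mg/kg i.v. in saline days 0 and 7 (from day 8). Body weight monitored.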

Series [15] has as its system NCI-H1993. Description: Synergistic antiproliferative activity against human NCI-H1993 cells assessed as combination index at ED25 to ED90 measured after 72 hrs in presence of gemcitabine by celltiter-glo assay. It is filed as functional.
In series [16] the target is RAC-alpha serine/threonine-protein kinase (Homo sapiens) (UniProt P31749). The series can be described thus: Inhibition of AKT phosphorylation at S473 residue in human NCI-H1993 cells at 3 umol/L measured after 4 to 24 hrs in presence of gemcitabine by MSD assay. As to conditions: time 4-24 hrs.
Chain of RAC-alpha serine/threonine-protein kinase (Homo sapiens) (P31749 whole entry): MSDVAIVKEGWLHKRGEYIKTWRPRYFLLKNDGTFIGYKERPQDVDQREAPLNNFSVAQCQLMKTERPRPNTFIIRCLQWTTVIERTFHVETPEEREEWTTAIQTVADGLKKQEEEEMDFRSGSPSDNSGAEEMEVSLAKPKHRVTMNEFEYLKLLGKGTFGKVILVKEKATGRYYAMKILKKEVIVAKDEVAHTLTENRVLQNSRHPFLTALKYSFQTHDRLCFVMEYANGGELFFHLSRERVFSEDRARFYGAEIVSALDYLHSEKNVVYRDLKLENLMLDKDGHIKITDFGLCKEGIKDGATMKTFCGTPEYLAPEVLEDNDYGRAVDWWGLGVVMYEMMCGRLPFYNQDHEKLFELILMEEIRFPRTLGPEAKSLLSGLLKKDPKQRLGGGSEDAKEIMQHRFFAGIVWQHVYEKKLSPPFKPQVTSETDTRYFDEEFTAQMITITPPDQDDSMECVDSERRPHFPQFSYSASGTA

Take `Cl.NC1(c2ccc(-c3nc4ccn5c(=O)[nH]nc5c4cc3-c3ccccc3)cc2)CCC1`: the Activity result in series [1] is recorded as “Toxic”; in series [8], “Non-Toxic”; in [13], 7%; in [14], “Non-Toxic”. The CI75 in series [2] was 0.46; in series [6], 0.18; in [11], 0.3. Moreover, the CI90 is listed as 0.69 in [3], 0.18 in [7], 0.27 in [10] and 0.56 in series [12]. For the same compound, the inhibition entry in series [4], in series [5] and in series [16] was “Active” in each case. The TGI entry in [9] is “Active”. In [15], the CI is 0.14.

Source of the values: ChEMBL document CHEMBL5705892, “MK-2206, an allosteric Akt inhibitor, enhances antitumor efficacy by standard chemotherapeutic agents or molecular targeted drugs in vitro and in vivo” (Mol Cancer Ther, 2010).
